Published values of several laboratories.
PRKCB: Protein kinase C beta type (PRKCB, Homo sapiens, UniProt P05771)
KMT5A: N-lysine methyltransferase KMT5A (KMT5A, Homo sapiens, UniProt Q9NQR1)
CCKAR: Cholecystokinin receptor type A (CCKAR, Homo sapiens, UniProt P32238)

Structure (SMILES) | target | observed | action | method | cell line | concentration | inhibition [%]
O=C(c1ccc(F)cc1)N(Cc1ccccc1)C1CCCCC1 | 5-hydroxytryptamine receptor 3A (HTR3A, Homo sapiens, UniProt P46098) | ligand displacement | – | – | – | 10 µM | -1
CSc1nc(C)c(-c2ccnc(Nc3ccc(N4CCOCC4)cc3)c2)[nH]1 | PRKCB | enzyme activity | inhibitor | – | – | 10 µM | 1.3
O=C1C=C2CC3(O)COc4c(ccc(O)c4O)C3=C2C=C1O (stereo not drawn) | KMT5A | cell-free assay | – | – | – | 10 µM | 8
CCN1CCN(Cc2ccc(NC(=O)c3ccc(C)c(/C=C/c4cnc5[nH]ccc5c4OC)c3)cc2C(F)(F)F)CC1 | Serine/threonine-protein kinase greatwall (MASTL, Homo sapiens, UniProt Q96GX5) | target engagement in cells | inhibitor | chemoproteomics | A-375 | 0.5 µM | 0.239
CN(C)C1CCN(CC#Cc2nn(C3CCCC3)c3nc(NCc4ccccc4)ncc23)C1 (stereo not drawn) | Misshapen-like kinase 1 (MINK1, Homo sapiens, UniProt Q8N4C8) | enzyme activity | inhibitor | FRET | – | 10 µM | 55
O=c1oc2c(O)c(O)cc3c(=O)oc4c(O)c(O)cc1c4c23 | KMT5A | cell-free assay | – | – | – | 10 µM | 2
Cc1ccc(Nc2nccc(N(C)c3ccc4c(C)n(C)nc4c3)n2)cc1S(N)(=O)=O | cAMP-dependent protein kinase catalytic subunit alpha (PRKACA, Bos taurus, UniProt P00517) | enzyme activity | inhibitor | – | – | 0.3 µM | -7
CCCS(=O)(=O)Nc1ccc(F)c(C(=O)c2c[nH]c3ncc(-c4ccc(Cl)cc4)cc23)c1F | PRKCB | enzyme activity | inhibitor | – | – | 1 µM | < 20
Cc1cc(O)c(C=O)c2c1C(=O)Oc1c(C)c(O)c3c(c1O2)C(O)OC3=O (stereo not drawn) | KMT5A | cell-free assay | – | – | – | 10 µM | -14
Cn1cncc1C1=CN(c2ncnc3[nH]cnc23)CCS1 | Serine/threonine-protein kinase LATS1 (LATS1, Homo sapiens, UniProt O95835) | enzyme activity | inhibitor | radiometric | – | 2 µM | 96.1
Oc1cccc(Nc2nc(-c3ccc(F)cc3F)cs2)c1 | Alpha-2A adrenergic receptor (ADRA2A, Homo sapiens, UniProt P08913) | cell-free assay | – | – | – | 10 µM | -22.5
O=C1c2c(O)cccc2Cc2cccc(O)c21 | KMT5A | cell-free assay | – | – | – | 10 µM | 19
CCN(CC)CCNC(=O)c1c(C)[nH]c(/C=C2\C(=O)Nc3ccc(F)cc32)c1C | PRKCB | enzyme activity | inhibitor | – | – | 10 µM | 0
O=C(c1ccc(Cl)cc1)N(Cc1ccccc1)C1CCCCC1 | CCKAR | cell-free assay | – | – | – | 10 µM | -9.6
O=C(O)CCCCCCCCCCCC[C@@H]1C=CCC1 | KMT5A | cell-free assay | – | – | – | 10 µM | -10
Cc1ccc(CNC(=O)[C@H](CCc2ccccc2)NC(=O)[C@H](CCc2ccccc2)NC(=O)[C@H](CCc2ccccc2)NC(=O)c2cnc(C)cn2)cc1 | Plasminogen (PLG, Homo sapiens, UniProt P00747) | enzyme activity | inhibitor | – | – | 100 µM | -20
COc1cc(-c2cc(-c3ccc(N4CCNCC4)cc3)cnc2N)cc(OC)c1OC | Tyrosine-protein kinase ABL1 (ABL1, Homo sapiens, UniProt P00519, T315I) | enzyme activity | inhibitor | – | – | 1 µM | 57
COc1cc2ncnc(Nc3ccc(Oc4ccccc4)c(C)c3C)c2cc1OC | PRKCB | enzyme activity | inhibitor | – | – | 1 µM | 9
COc1ccc(C(=O)c2coc3c2C(=O)C(=O)C(Cl)=C3)cc1 | Peptide deformylase, mitochondrial (Homo sapiens, UniProt Q9HBH1) | enzyme activity | inhibitor | – | – | 100 µM | ≥ 100
COc1cc(NC(C)=O)c(Cl)cc1C(=O)Nc1nccs1 | CCKAR | cell-free assay | – | – | – | 10 µM | -9.3
O=c1c(O)cccc2cc(O)c(O)c(O)c12 | KMT5A | cell-free assay | – | – | – | 10 µM | 7
